Article PMC12827892 (Acta Pharmaceutica Sinica. B, 2025)
Read-outs that look alike come from different tables or passages of the source.

Legend:
[1] = test system: panel of over 300 wild-type human kinases; assay: KINOMEscan kinase selectivity profile; type: binding; settings: 1 μmol/L
[2] = test system: SARS-CoV-2; assay: SARS-CoV-2 replication in hACE2-HeLa cells; type: cell-based; settings: 10 μmol/L
[3] = test system: SARS-CoV-2; type: cell-based; settings: 4 μmol/L
[4] = test system: phosphorylation levels of RIPK1 Ser166; type: cell-based; settings: mouse airway organoids
[5] = test system: expression levels of ACE2; type: cell-based; settings: mouse airway organoids
[6] = test system: cytokine secretion; type: cell-based, mouse; settings: single agent
[7] = Pharmacokinetic studies in mice; type: in vivo, male ICR mice
Procedure, shortened: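 Test compound was formulated in 10% (v/v) dimethylacetamide and 10% (w/v) Solutol HS 15 in normal saline. It was given to male ICR mice by tail-vein iv (1 mpk) or ip (10 mpk). Plasma from centrifuged whole blood was diluted in acetonitrile with internal standard. Brain was taken into PBS/acetonitrile (1:8) with internal standard and homogenised (30 Hz, 10 min). Samples were centrifuged (4 °C, 14,000 rpm, 10 min) and analysed by LC-MS/MS.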

[8] = test system: SARS-CoV-2; type: in vivo, K18-hACE2 transgenic mice; settings: ip, BID; for Weight loss in infected mice: five days; for SARS-CoV-2 viral loads in the lungs: Day 6, RT-PCR and IHC
[9] = target: SARS-CoV-2 Nsp3^179−1329 (Severe acute respiratory syndrome coronavirus 2, UniProt P0DTD1); assay: Nsp3 DUB activity, Rho-110 cleavage assay; type: biochemical
[10] = target: Nsp3179-1329 proteins (Severe acute respiratory syndrome coronavirus 2, UniProt P0DTD1); design: species or system SARS-CoV-2; settings: incubation with compound, SEC
[11] = Stability in mouse liver microsomes; type: in vitro ADME; settings: compared to 2
[12] = target: USP7 (Homo sapiens, UniProt Q93009); assay: DUB enzymatic assay; type: biochemical; settings: 10 μmol/L
Chain of USP7 (Q93009 whole entry, species assumed): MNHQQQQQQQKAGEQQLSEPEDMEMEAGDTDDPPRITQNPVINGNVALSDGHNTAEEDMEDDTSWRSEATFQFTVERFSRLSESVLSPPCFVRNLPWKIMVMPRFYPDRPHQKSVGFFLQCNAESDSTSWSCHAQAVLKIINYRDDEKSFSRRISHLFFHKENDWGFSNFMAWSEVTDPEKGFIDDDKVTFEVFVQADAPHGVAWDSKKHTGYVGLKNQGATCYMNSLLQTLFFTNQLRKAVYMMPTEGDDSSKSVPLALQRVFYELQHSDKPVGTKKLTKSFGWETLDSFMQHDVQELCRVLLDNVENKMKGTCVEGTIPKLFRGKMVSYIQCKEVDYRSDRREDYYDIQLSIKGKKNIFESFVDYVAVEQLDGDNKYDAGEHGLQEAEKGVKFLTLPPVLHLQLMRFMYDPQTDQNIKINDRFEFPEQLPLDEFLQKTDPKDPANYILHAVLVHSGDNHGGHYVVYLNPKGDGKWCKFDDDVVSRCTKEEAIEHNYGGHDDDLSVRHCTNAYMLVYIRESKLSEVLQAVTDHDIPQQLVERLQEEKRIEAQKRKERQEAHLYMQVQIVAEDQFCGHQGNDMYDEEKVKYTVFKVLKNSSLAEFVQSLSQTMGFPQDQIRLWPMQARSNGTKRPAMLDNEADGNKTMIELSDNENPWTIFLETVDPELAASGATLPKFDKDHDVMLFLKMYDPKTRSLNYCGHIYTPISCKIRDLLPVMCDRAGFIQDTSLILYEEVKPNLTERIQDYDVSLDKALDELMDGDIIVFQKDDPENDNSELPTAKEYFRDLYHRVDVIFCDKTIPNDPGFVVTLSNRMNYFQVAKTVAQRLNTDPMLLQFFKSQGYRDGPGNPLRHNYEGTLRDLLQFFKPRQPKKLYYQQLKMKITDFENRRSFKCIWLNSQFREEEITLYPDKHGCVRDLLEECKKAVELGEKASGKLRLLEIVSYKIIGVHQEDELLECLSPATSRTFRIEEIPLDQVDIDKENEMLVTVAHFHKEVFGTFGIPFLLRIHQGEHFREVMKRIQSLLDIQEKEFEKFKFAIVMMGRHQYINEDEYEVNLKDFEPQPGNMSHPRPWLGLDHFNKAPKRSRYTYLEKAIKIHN

[13] = target: T1, USP8 (Homo sapiens, UniProt P40818); assay: DUB enzymatic assay; type: biochemical; settings: 10 μmol/L
T1 sequence (P40818 1-1118): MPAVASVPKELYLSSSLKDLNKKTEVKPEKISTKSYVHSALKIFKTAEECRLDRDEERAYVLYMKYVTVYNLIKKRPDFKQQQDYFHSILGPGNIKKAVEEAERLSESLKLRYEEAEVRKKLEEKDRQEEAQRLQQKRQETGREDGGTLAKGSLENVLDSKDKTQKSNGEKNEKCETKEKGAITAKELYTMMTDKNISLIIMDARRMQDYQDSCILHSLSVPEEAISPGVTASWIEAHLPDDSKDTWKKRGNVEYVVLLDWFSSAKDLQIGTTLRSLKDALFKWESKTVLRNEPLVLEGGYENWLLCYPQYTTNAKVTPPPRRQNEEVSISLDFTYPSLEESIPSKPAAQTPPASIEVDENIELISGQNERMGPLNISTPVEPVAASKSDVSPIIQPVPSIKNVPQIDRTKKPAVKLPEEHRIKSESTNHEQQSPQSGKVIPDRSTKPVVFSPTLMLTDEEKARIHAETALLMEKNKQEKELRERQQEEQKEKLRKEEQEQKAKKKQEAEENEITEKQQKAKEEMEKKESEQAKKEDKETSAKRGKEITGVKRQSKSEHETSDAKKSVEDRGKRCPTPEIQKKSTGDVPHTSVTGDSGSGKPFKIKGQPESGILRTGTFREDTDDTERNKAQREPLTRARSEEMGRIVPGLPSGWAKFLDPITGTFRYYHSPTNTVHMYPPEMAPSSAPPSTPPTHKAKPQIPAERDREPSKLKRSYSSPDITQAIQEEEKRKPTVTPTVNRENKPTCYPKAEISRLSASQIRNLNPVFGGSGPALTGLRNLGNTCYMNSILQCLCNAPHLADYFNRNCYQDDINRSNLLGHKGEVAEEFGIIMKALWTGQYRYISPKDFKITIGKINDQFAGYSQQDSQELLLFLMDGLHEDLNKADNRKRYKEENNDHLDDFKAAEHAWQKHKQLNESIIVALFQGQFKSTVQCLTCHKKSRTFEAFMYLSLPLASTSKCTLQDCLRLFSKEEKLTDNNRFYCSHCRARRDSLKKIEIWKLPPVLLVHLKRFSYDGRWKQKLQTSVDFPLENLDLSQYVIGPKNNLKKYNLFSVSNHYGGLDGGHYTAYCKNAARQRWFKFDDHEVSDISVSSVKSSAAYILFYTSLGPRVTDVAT

[14] = target: USP14 (Homo sapiens, UniProt P54578); assay: DUB enzymatic assay; type: biochemical; settings: 10 μmol/L
Chain of USP14 (P54578 whole entry, species assumed): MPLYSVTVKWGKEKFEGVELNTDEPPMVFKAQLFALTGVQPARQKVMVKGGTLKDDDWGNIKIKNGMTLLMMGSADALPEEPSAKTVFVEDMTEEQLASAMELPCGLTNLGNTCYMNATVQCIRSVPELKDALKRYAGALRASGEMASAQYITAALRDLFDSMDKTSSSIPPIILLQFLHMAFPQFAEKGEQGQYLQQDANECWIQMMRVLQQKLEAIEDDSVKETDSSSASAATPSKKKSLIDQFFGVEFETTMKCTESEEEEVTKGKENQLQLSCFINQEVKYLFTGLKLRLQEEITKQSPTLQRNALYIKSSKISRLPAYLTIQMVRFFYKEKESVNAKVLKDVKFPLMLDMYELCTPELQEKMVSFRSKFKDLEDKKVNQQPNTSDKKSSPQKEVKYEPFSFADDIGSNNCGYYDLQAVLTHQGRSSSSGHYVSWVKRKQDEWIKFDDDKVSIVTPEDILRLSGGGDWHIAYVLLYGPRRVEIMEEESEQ

[15] = target: T2, UCHL1 (Homo sapiens, UniProt P09936); assay: DUB enzymatic assay; type: biochemical; settings: 10 μmol/L
T2 sequence (P09936 1-223): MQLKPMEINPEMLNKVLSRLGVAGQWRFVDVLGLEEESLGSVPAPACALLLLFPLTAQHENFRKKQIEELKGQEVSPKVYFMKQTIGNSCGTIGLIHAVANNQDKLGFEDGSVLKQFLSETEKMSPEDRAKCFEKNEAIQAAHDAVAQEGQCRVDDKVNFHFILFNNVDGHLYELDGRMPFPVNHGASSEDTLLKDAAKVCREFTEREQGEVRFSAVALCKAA

[16] = target: OTULIN (Homo sapiens, UniProt Q96BN8); assay: DUB enzymatic assay; type: biochemical; settings: 10 μmol/L
Chain of OTULIN (Q96BN8 whole entry, species assumed): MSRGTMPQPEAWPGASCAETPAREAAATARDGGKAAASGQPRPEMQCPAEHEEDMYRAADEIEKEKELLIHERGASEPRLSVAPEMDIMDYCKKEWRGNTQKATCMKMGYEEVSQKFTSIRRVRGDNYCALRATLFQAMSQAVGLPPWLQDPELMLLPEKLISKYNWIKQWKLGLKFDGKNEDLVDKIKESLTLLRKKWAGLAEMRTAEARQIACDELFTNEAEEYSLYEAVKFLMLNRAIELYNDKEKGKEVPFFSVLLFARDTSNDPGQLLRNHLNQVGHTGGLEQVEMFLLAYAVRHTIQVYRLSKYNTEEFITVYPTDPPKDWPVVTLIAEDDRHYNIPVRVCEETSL

[17] = target: OTUB1 (Homo sapiens, UniProt Q96FW1); assay: DUB enzymatic assay; type: biochemical; settings: 10 μmol/L
Chain of OTUB1 (Q96FW1 whole entry, species assumed): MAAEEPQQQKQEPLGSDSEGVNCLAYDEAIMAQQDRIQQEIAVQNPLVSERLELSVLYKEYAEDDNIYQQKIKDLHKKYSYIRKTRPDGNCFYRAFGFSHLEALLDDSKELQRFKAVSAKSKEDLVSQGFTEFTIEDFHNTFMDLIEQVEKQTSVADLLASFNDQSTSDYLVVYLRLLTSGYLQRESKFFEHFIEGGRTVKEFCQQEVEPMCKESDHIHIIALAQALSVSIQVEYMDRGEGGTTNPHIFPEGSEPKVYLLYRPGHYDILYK

[18] = test system: OC43; type: cell-based, HCoV-OC43; settings: Huh7 hepatocytes, 0.1 MOI
[19] = test system: 229E; type: cell-based, HCoV-229E

Structure (SMILES): [2H]c1c([2H])c([C@]2([2H])CCCN2C(=O)C(C)(C)Oc2ccc3cn[nH]c3c2)c([2H])c([2H])c1C([2H])([2H])[2H] [QY1892, (S)-2-((1H-Indazol-6-yl)oxy)-2-methyl-1-(2-(4-(methyl-d3)phenyl-2,3,5,6-d4)pyrrolidin-1-yl-2-d)propan-1-one]
- Kinase selectivity across the kinome [1]: no significant off-target activity observed across the kinome
- Effects against SARS-CoV-2 in ACE2-HeLa cells [2]: neither QY1892 nor DNL758 exhibited detectable effects
- Viral replication in mouse airway organoids [3]: effectively suppressed the viral replication
- Phosphorylation levels of RIPK1 Ser166 following viral infection [4]: significantly reduced
- Expression levels of ACE2 [5]: significantly reduced
- Cytokine secretion from the organoids upon viral infection [6]: significantly more effective than SHY1643
- Brain distribution post-administration [7]: significant brain distribution
- Weight loss in infected mice ([8]; 5 mpk): significantly slowed the weight loss
- SARS-CoV-2 viral loads in the lungs ([8]; 5 mpk): effectively reduced viral loads in the lungs

Structure (SMILES): C[C@H](c1cccc2ccccc12)N1CCC(C(=O)NCc2cccc(-c3cn(Cc4nnc5c(F)cccn45)nn3)c2)CC1 [SHY1643, (R)-N-(3-(1-((8-Fluoro-[1,2,4]triazolo[4,3-a]pyridin-3-yl)methyl)-1H-1,2,3-triazol-4-yl)benzyl)-1-(1-(naphthalen-1-yl)ethyl)piperidine-4-carboxamide]
- IC50 [9]: 28 nM
- Dimerization of Nsp3 protein [10]: could induce dimerization of Nsp3 protein
- Metabolic stability in mouse microsomes [11]: markedly improved metabolic stability compared to 2
- Inhibitory effect on USP7 [12]: no significant inhibitory effects
- Inhibitory effect on USP8 [13]: no significant inhibitory effects
- Inhibitory effect on USP14 [14]: no significant inhibitory effects
- Inhibitory effect on UCHL1 [15]: no significant inhibitory effects
- Inhibitory effect on OTULIN [16]: no significant inhibitory effects
- Inhibitory effect on OTUB1 [17]: no significant inhibitory effects
- Antiviral activity against OC43 [18]: robust antiviral activity
- Antiviral activity against 229E [19]: robust antiviral activity
- Phosphorylation levels of RIPK1 Ser166 following viral infection [4]: did not affect
- Expression levels of ACE2 [5]: did not affect
- Weight loss in infected mice ([8]; 10 mpk): significantly slowed the weight loss
- SARS-CoV-2 viral loads in the lungs ([8]; 10 mpk): effectively reduced viral loads in the lungs

Structure (SMILES): CN1C(=O)[C@@H](NC(=O)c2nnc(Cc3ccccc3)[nH]2)COc2cccnc21 [DNL758, reference compound]
- Effects against SARS-CoV-2 in ACE2-HeLa cells [2]: neither QY1892 nor DNL758 exhibited detectable effects
